This is an account of results in ChEMBL document CHEMBL3259611, “Suppression of inflammatory responses by handelin, a guaianolide dimer from Chrysanthemum boreale, via downregulation of NF-κB signaling and pro-inflammatory cytokine production” (J Nat Prod, 2014).

Activity calls are given as the source filed them. The rule behind the calls is not given here.

In data set [1] the test system is RAW264.7. Description: Antiinflammatory activity in mouse RAW264.7 cells assessed as inhibition of LPS-induced PGE2 production administered 1 hr prior to LPS challenge measured after 20 hrs by EIA relative to control. In kind it is functional, cell-based. An outline of the steps: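 RAW 264.7 cells plated at 3 × 10^5 cells/mL, pretreated with compound for 1 h, then stimulated with 1 μg/mL LPS for 20 h. PGE2 in the supernatant was measured by immunoassay kit. Mean ± SD of triplicates.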

In data set [2] the target is MAP kinase p38 (Mus musculus) (UniProt P47811+O08911+Q9WUI1+Q9Z1B7). The experiment in a line: Inhibition LPS-induced p38 kinase phosphorylation in mouse RAW264.7 cells at 10 to 40 uM administered 30 mins prior to LPS challenge measured after 30 mins by Western blotting analysis. In kind it is cell-based. The method in brief: (§1)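 RAW 264.7 cells pretreated with compound for 30 min, then stimulated with LPS for an additional 30 min. Lysates resolved by 6−15% SDS-PAGE and blotted to PVDF. Primary antibodies were applied overnight at 4 °C and secondary antibodies for 2 h at room temperature. Detection by ECL. Tests in triplicate; blots representative of three separate experiments.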
A general note: In western blotting, separated proteins are transferred to a membrane and probed.

In data set [3] the test system is RAW264.7. The experiment in a line: Antiinflammatory activity in mouse RAW264.7 cells assessed as inhibition of LPS-induced COX2 mRNA expression at 40 uM after 5 hrs by RT-PCR analysis relative to control. In kind it is functional. An outline of the steps: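 RAW 264.7 cells exposed to 1 μg/mL LPS with or without compound for 5 h. Total RNA was analysed by RT-PCR: 25−30 cycles with annealing at 55 °C. Products were separated on 2% agarose gel with SYBR-Safe staining. Experiments in triplicate.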

For data set [4], the target named is Transcription factor p65 (Mus musculus) (UniProt Q04207). Description: Inhibition of LPS-induced NFkappaB P65 protein nuclear translocation in mouse RAW264.7 cells at 20 uM after 30 mins by Western blotting analysis relative to control. In kind it is cell-based. An outline of the steps:
(§2)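 Macrophages were exposed to compound for 30 min before LPS stimulation, with proteins extracted 30 min later. Nuclear extracts were prepared in Tris/KCl/NP-40 lysis buffer, then 420 mM NaCl buffer, and the cytosolic fraction was kept for IκB-α. Western blot on PVDF with ECL detection. Tests in triplicate; representative of three separate experiments.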

For data set [5], the system named is RAW264.7. Description: Antiinflammatory activity in mouse RAW264.7 cells assessed as inhibition LPS-induced IL-1beta protein expression at 40 uM after 4 hrs by Western blotting analysis. In kind it is functional. An outline of the steps: (§3)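 RAW 264.7 cells stimulated with LPS (1 μg/mL) with or without compound for 4 h. Lysates were resolved by 6−15% SDS-PAGE and blotted to PVDF. Blocked in 5% milk/PBST, primary antibody overnight at 4 °C, secondary antibody 2 h, detected by ECL. Triplicate, representative of three experiments.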

Data set [6] has as its target T1, Nuclear factor NF-kappa-B p105 subunit (Mus musculus) (UniProt P25799).
T1 sequence (whole entry): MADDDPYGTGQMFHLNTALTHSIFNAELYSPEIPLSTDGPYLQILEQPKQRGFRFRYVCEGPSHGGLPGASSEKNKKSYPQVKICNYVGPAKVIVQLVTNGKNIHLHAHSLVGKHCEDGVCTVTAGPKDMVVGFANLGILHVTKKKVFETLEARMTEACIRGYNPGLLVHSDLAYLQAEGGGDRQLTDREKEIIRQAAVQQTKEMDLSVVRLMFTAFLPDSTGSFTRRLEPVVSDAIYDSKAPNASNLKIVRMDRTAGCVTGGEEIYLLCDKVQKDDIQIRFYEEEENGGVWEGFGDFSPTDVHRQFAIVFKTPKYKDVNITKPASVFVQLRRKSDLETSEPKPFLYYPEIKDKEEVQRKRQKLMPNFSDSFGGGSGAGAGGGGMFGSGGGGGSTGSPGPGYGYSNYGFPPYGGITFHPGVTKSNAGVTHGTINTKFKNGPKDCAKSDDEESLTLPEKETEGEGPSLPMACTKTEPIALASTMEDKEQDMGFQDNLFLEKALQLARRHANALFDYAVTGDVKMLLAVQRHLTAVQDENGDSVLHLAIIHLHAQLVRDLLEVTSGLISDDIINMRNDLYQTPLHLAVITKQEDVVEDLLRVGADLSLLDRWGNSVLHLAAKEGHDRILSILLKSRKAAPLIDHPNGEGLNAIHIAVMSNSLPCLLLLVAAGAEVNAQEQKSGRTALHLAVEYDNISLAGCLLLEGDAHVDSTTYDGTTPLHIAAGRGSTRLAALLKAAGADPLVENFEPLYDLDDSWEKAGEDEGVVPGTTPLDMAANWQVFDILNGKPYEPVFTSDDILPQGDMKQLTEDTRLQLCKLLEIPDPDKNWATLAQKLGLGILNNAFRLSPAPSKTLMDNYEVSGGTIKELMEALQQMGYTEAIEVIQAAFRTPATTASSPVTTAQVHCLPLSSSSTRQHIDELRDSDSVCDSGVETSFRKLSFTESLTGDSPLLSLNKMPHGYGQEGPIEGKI
Description: Inhibition of LPS-induced NFkappaB P50 protein nuclear translocation in mouse RAW264.7 cells at 20 uM after 30 mins by Western blotting analysis relative to control. In kind it is cell-based. The method in brief:
as §2

Data set [7] relates to RAW264.7. Description: Antiinflammatory activity in mouse RAW264.7 cells assessed as inhibition of LPS-induced iNOS protein expression at 20 uM after 16 hrs by Western blotting analysis relative to control. In kind it is functional. The method in brief: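 RAW 264.7 cells given LPS (1 μg/mL) with or without compound for 16 h. Cell lysates were Western blotted for iNOS and COX-2 (6−15% SDS-PAGE, PVDF, ECL detection). Performed in triplicate.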

Data set [8] concerns RAW264.7. The experiment in a line: Antiinflammatory activity in mouse RAW264.7 cells assessed as inhibition LPS-induced IL-1beta protein expression after 4 hrs by Western blotting analysis. In kind it is functional, cell-based. The method in brief:
as §3

The nature of data set [9]: Cytotoxicity against mouse RAW264.7 cells assessed as cell viability at 40 uM after 4 hrs by MTT assay relative to control. In kind it is cell-based. Particulars: read-out: Activity. An outline of the steps: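 RAW 264.7 cells plated at 3 × 10^5 cells/mL in phenol red-free 10% FBS–DMEM, incubated 24 h, then treated with compound plus 1 μg/mL LPS for 20 h. After the Griess step, MTT was added (final 500 μg/mL) for 4 h at 37 °C. Formazan dissolved in DMSO, A570 read; survival taken relative to control; triplicate.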
On the technique in general: Tetrazolium dyes change colour on reduction, which living cells bring about.

In data set [10] the test system is Mus musculus. The experiment in a line: Antiinflammatory activity in ICR mouse ear edema model assessed as inhibition of TPA-induced COX2 protein expression in ear tissue at 10 to 20 mg/kg, po administered 30 mins prior to TPA challenge measured after 4 hrs by Western blotting analysis relative to vehicle-treated control. In kind it is functional, organism-based. The method in brief:
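ICR mice (male, 18−20 g, 5 weeks old) dosed orally 30 min before TPA (1.0 μg in 20 μL acetone) was applied to inner and outer surfaces of the right ear. Killed by cervical dislocation after 4 h. Edema taken as the weight of a 5 mm punch biopsy of the right ear over the left. Ear homogenates were Western blotted for iNOS, COX-2 and IL-1β.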

Data set [11] addresses JNK1/JNK2 (Mus musculus) (UniProt Q91Y86+Q9WTU6). The experiment in a line: Inhibition LPS-induced JNK1/2 phosphorylation at Thr183/[…] in mouse RAW264.7 cells at 40 uM administered 30 mins prior to LPS challenge measured after 30 mins by Western blotting analysis. In kind it is cell-based. The method in brief: as §1

Chain of Transcription factor p65 (Mus musculus) (Q04207 whole entry): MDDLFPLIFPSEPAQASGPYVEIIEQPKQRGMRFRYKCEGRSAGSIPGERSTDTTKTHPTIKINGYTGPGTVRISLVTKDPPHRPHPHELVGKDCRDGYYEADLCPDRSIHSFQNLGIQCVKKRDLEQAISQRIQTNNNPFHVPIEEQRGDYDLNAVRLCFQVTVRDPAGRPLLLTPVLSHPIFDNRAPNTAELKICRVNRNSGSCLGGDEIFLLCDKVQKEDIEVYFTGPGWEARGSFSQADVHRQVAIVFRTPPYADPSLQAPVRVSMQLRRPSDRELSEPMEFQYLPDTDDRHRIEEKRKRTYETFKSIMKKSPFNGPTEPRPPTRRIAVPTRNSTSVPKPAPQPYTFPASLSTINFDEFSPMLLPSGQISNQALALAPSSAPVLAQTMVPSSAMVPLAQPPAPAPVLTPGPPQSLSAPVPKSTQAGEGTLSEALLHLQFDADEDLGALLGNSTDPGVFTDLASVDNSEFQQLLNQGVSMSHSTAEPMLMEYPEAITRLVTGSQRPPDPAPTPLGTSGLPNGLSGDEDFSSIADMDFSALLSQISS
Chain of JNK1/JNK2 (Mus musculus) (Q91Y86 whole entry, looked up): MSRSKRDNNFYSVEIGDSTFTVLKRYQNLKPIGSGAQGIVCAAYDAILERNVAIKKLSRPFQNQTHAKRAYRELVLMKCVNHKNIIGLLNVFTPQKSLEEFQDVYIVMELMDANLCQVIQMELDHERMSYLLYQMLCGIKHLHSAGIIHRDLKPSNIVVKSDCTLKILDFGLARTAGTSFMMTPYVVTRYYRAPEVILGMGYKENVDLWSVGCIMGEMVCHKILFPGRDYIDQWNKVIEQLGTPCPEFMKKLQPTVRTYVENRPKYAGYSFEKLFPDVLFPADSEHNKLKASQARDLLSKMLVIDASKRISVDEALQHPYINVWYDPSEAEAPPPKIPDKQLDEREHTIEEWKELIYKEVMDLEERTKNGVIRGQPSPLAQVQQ
Chain of JNK1/JNK2 (Mus musculus) (Q9WTU6 whole entry, looked up): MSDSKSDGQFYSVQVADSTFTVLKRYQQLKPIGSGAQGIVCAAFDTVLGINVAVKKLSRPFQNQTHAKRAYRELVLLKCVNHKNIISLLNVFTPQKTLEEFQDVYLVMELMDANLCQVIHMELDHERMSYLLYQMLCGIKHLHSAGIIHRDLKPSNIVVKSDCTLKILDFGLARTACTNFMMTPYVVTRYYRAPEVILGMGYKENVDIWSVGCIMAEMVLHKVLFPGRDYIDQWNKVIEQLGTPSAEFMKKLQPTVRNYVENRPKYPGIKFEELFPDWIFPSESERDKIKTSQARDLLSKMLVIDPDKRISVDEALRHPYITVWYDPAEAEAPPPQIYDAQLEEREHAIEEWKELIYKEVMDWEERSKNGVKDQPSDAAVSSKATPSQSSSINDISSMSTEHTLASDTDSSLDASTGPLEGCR

Consider `C=C1C(=O)O[C@@H]2[C@@H]3[C@@]4(C=C[C@@]3(C)[C@]3(C4)C(=O)O[C@@H]4[C@H]5C(C)=CC[C@H]5[C@](C)(O)C[C@H](OC(C)=O)[C@H]43)[C@](C)(O)CC[C@@H]12`, for which the IC50 (in general, the point on the concentration scale where inhibition reaches its midpoint) in data set [1] came to 14.3 µM. Further, the inhibition entry in data set [1] and in [8] was “Dose-dependent effect” throughout. Also, the inhibition result in data set [2] is “inactive”. In addition, the “fold change (FC)” value in data set [3] is 0.22; in data set [4] it was 0.63; in [5] it was 0.65; in [6], 0.21; in data set [7], 0.29; in data set [11], 0.24. Also, the viability at 4 h, 40 µM in data set [9] was 83%. Moreover, the inhibition result in data set [10] was “Active”.
